Experimental data: the array DNA melting data of Ke et al. (doi:10.1101/2024.01.08.574731)

What was measured:
[1] = folding enthalpy; higher = less favourable; fluorescence melt of hairpins on a sequencing array, two-state fit; details: sodium 0.088 M
Method in brief: (§1)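 On a sequenced MiSeq flow cell, library hairpins with annealed Cy3 and quencher oligos were imaged for Cy3 fluorescence in 2.5 °C steps up to 60 °C, in 50 mM Na-HEPES pH 8.0, 25 mM NaCl. Normalisation used pre-quench Cy3 and control constructs. Bootstrapped two-state fits gave melting temperature and folding enthalpy, combined by inverse variance across four replicates and with fitted temperatures raised by 9.35 °C to match UV melts.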

[2] = melting temperature; fluorescence melt of hairpins on a sequencing array, two-state fit, raised by 9.35 °C to match UV melts; details: sodium 0.088 M
Method in brief: as §1

Sequence: GGAAGCGAAAGCTGTTCC ((((((....)))..)))
- folding enthalpy [1]: -12.1 kcal/mol
- Tm [2]: 36.5 °C

Sequence: GATCATTCCAATGATC ((((((....))))))
- folding enthalpy [1]: -33.9 kcal/mol
- Tm [2]: 50.4 °C

Sequence: GCGGGGGGAAACTCCCGC (((((.(....).)))))
- folding enthalpy [1]: -33.8 kcal/mol
- Tm [2]: 68.4 °C

Sequence: CGAAGGAAACTTCG (((((....)))))
- folding enthalpy [1]: -21.5 kcal/mol
- Tm [2]: 48.6 °C

Sequence: GGTCTTGGAAACAAGGCC ((.((((....)))).))
- folding enthalpy [1]: -48.6 kcal/mol
- Tm [2]: 54.7 °C

Sequence: GAACGTGGAAACACGTTC (((((((....)))))))
- folding enthalpy [1]: -31.6 kcal/mol
- Tm [2]: 66.3 °C

Sequence: GCGGACAACCGC ((((....))))
- folding enthalpy [1]: -19.5 kcal/mol
- Tm [2]: 53.1 °C

Sequence: GTTGCTGGAAACAACAAC ((((.((....)).))))
- folding enthalpy [1]: -29.2 kcal/mol
- Tm [2]: 38.8 °C

Sequence: CGAACGGAAACGTGCTCG ((((((....)))..)))
- folding enthalpy [1]: -15.1 kcal/mol
- Tm [2]: 28.5 °C

Sequence: GCGTCGCGAAAGCTAAGC ((.(.((....)).).))
- folding enthalpy [1]: -20.2 kcal/mol
- Tm [2]: 51.4 °C

Sequence: GGACACCGAAAGGTCTCC (((.(((....))).)))
- folding enthalpy [1]: -23.8 kcal/mol
- Tm [2]: 40 °C

Sequence: GTCAGACGAAAGTCGGAC (((.(((....))).)))
- folding enthalpy [1]: -35.5 kcal/mol
- Tm [2]: 63.1 °C

Sequence: GGGCCACGAAAGTGTCCC (((.(((....))).)))
- folding enthalpy [1]: -45.3 kcal/mol
- Tm [2]: 57.3 °C

Sequence: GCTACGCGAAAGCTTAGC ((((.((....)).))))
- folding enthalpy [1]: -20.8 kcal/mol
- Tm [2]: 55.4 °C

Sequence: GTACTCCGAAAGGATAC (((.(((....))))))
- folding enthalpy [1]: -21.6 kcal/mol
- Tm [2]: 36.9 °C

Sequence: GCAACTGGAAACAGTTGC (((((((....)))))))
- folding enthalpy [1]: -47.5 kcal/mol
- Tm [2]: 67.1 °C

Sequence: GCAGTTGGAAACAATTGC (((.(((....))).)))
- folding enthalpy [1]: -31.2 kcal/mol
- Tm [2]: 46.9 °C

Sequence: GATCATTCATATGATC ((((((....))))))
- folding enthalpy [1]: -38.8 kcal/mol
- Tm [2]: 48 °C

Sequence: GCCAGAGGAAACTCTGGC (((((((....)))))))
- folding enthalpy [1]: -44.8 kcal/mol
- Tm [2]: 69.1 °C

Sequence: GATCGAGCAATCGATC ((((((....))))))
- folding enthalpy [1]: -39.7 kcal/mol
- Tm [2]: 57.7 °C

Sequence: GATGCTGGAAACAGTATC (((.(((....))).)))
- folding enthalpy [1]: -33.8 kcal/mol
- Tm [2]: 47 °C

Sequence: GCGTGCGGAAACGCACAC (.(((((....))))).)
- folding enthalpy [1]: -8.53 kcal/mol
- Tm [2]: 50.3 °C

Sequence: GATCGTACCAACGATC ((((((....))))))
- folding enthalpy [1]: -36.7 kcal/mol
- Tm [2]: 55.5 °C

Sequence: GCGTCGTACGC ((((...))))
- folding enthalpy [1]: -18.3 kcal/mol
- Tm [2]: 65.6 °C

Sequence: GTCTTGGGAAACTGAGAC ((((..(....)..))))
- folding enthalpy [1]: -23.8 kcal/mol
- Tm [2]: 35.1 °C

Sequence: GAAGATGGAAACATCTCC (.(((((....))))).)
- folding enthalpy [1]: -16.3 kcal/mol
- Tm [2]: 33.4 °C

Sequence: CGTGCGGAAACGCGTACG ((((((....)))..)))
- folding enthalpy [1]: -26.1 kcal/mol
- Tm [2]: 48.6 °C

Sequence: GATTGCCGAAAGGCATC (((.(((....))))))
- folding enthalpy [1]: -10.3 kcal/mol
- Tm [2]: 44.6 °C

Sequence: GATCTCACACGAGATC ((((((....))))))
- folding enthalpy [1]: -41.5 kcal/mol
- Tm [2]: 52.4 °C

Sequence: GGAGTGGCGAAAGCCTCC (((..(((....))))))
- folding enthalpy [1]: -15 kcal/mol
- Tm [2]: 44 °C

Sequence: GGTTTGGGAAACCAGATC (.(.(((....))).).)
- folding enthalpy [1]: -10.3 kcal/mol
- Tm [2]: 30 °C

Sequence: CCGAAGAAATTCGG (((((....)))))
- folding enthalpy [1]: -19.2 kcal/mol
- Tm [2]: 46.9 °C

Sequence: GCTGCTCGAAAGAGAGC (((.(((....))))))
- folding enthalpy [1]: -20.5 kcal/mol
- Tm [2]: 48 °C

Sequence: GTGCGACCGAAAGGTCAC (((..(((....))))))
- folding enthalpy [1]: -13.1 kcal/mol
- Tm [2]: 60 °C

Sequence: GACAGGACGAAAGTCGTC (((..(((....))))))
- folding enthalpy [1]: -16.7 kcal/mol
- Tm [2]: 42.6 °C

Sequence: GTAGGTCGAAAGACTAC (((.(((....))))))
- folding enthalpy [1]: -17.6 kcal/mol
- Tm [2]: 43.3 °C

Sequence: GGCACCGAAAGGTAGGCC ((((((....)))..)))
- folding enthalpy [1]: -29.7 kcal/mol
- Tm [2]: 52.7 °C

Sequence: GATCGGTTTCCGATC ((((((...))))))
- folding enthalpy [1]: -34.7 kcal/mol
- Tm [2]: 59 °C

Sequence: GATCCAACGATGGATC ((((((....))))))
- folding enthalpy [1]: -34 kcal/mol
- Tm [2]: 48.1 °C

Sequence: GATCCTAGCAGGATC ((((((...))))))
- folding enthalpy [1]: -37 kcal/mol
- Tm [2]: 55.9 °C

Sequence: GGAACACGAAAGTGTCC (((.(((....))))))
- folding enthalpy [1]: -23.5 kcal/mol
- Tm [2]: 52 °C

Sequence: CGGACGGAAACGTCCCCG ((((((....)))..)))
- folding enthalpy [1]: -7.24 kcal/mol
- Tm [2]: 34.7 °C

Sequence: GGCTCCGAAAGGAGTGCC ((((((....)))..)))
- folding enthalpy [1]: -14.5 kcal/mol
- Tm [2]: 50 °C

Sequence: GGAAAACGAAAGTTATCC (((.(((....))).)))
- folding enthalpy [1]: -29.6 kcal/mol
- Tm [2]: 37 °C

Sequence: GCGATCCTTCGC ((((....))))
- folding enthalpy [1]: -24.6 kcal/mol
- Tm [2]: 53.7 °C

Sequence: GGTAAGGCGAAAGCCACC (((..(((....))))))
- folding enthalpy [1]: -15.3 kcal/mol
- Tm [2]: 43.7 °C

Sequence: GCGAGAGGAAACTCTTGC ((.((((....)))).))
- folding enthalpy [1]: -37 kcal/mol
- Tm [2]: 50 °C

Sequence: GTGAGACGAAAGTCGCAC (((.(((....))).)))
- folding enthalpy [1]: -31.9 kcal/mol
- Tm [2]: 64.5 °C

Sequence: GATCCCCTCGGGGATC ((((((....))))))
- folding enthalpy [1]: -32.5 kcal/mol
- Tm [2]: 67.6 °C

Sequence: GAAGTGGGAAACCACTCC (.(((((....))))).)
- folding enthalpy [1]: -14 kcal/mol
- Tm [2]: 38.4 °C

Sequence: GCATACGAAAGTAGTTGC ((((((....)))..)))
- folding enthalpy [1]: -17.5 kcal/mol
- Tm [2]: 33.1 °C

Sequence: GCGTTCGGAAACGAGTGC ((..(((....)))..))
- folding enthalpy [1]: -25.7 kcal/mol
- Tm [2]: 41.8 °C

Sequence: GCGCAAGGAAACCTGCGC (((((.(....).)))))
- folding enthalpy [1]: -41.7 kcal/mol
- Tm [2]: 62.4 °C

Sequence: GGTTTAGGAAACTAAATC (.(((((....))))).)
- folding enthalpy [1]: -22.2 kcal/mol
- Tm [2]: 35.5 °C

Sequence: GCGGGTGGAAACACCCAC (.(((((....))))).)
- folding enthalpy [1]: -11.5 kcal/mol
- Tm [2]: 48.7 °C

Sequence: GGCGTCGAAAGACGCGCC ((((((....)))..)))
- folding enthalpy [1]: -6.87 kcal/mol
- Tm [2]: 62.7 °C

Sequence: CGGGAGCGGAAACGCCCG (((..(((....))))))
- folding enthalpy [1]: -21.4 kcal/mol
- Tm [2]: 53.6 °C

Sequence: GGGTACGGAAACGTATCC ((.((((....)))).))
- folding enthalpy [1]: -30.1 kcal/mol
- Tm [2]: 51.8 °C

Sequence: GCCATGCGAAAGCGCGGC (((..((....))..)))
- folding enthalpy [1]: -20 kcal/mol
- Tm [2]: 59.2 °C

Sequence: GCTGTGCGAAAGCAGGGC ((..(((....)))..))
- folding enthalpy [1]: -21.1 kcal/mol
- Tm [2]: 50.3 °C

Sequence: GTATAGAAATATAC (((((....)))))
- folding enthalpy [1]: -7.94 kcal/mol
- Tm [2]: 23.1 °C

Sequence: GTTCTTCGAAAGAACAAC (((.(((....))).)))
- folding enthalpy [1]: -14.9 kcal/mol
- Tm [2]: 32 °C

Sequence: GCTCTTGGAAACAAGAGC (((((((....)))))))
- folding enthalpy [1]: -37.2 kcal/mol
- Tm [2]: 63.2 °C

Sequence: GATCTACCATAGATC ((((((...))))))
- folding enthalpy [1]: -30.5 kcal/mol
- Tm [2]: 37.5 °C

Sequence: GTTACGCGAAAGCGCAAC (((.(((....))).)))
- folding enthalpy [1]: -19.4 kcal/mol
- Tm [2]: 49.3 °C

Sequence: GTCTCACGAAAGTGCGAC (((.(((....))).)))
- folding enthalpy [1]: -38.7 kcal/mol
- Tm [2]: 50.3 °C

Sequence: GCAAAACCGAAAGGTTGC (((..(((....))))))
- folding enthalpy [1]: -17.7 kcal/mol
- Tm [2]: 50 °C

Sequence: GATGCGCGAAAGCGTATC (((.(((....))).)))
- folding enthalpy [1]: -27.8 kcal/mol
- Tm [2]: 63 °C

Sequence: GCAATGCGAAAGCATGC (((.(((....))))))
- folding enthalpy [1]: -22.9 kcal/mol
- Tm [2]: 63 °C
